A selection: hits, their analogues and other compounds. The true share with any hit is near 9.6%.
TNAP inh hi DEA: human TNAP enzyme inhibitors, primary screen, biochemical, luminescent, high phosphate acceptor level, uHTS; purified TNAP, CDP-star luminescence, 1 M DEA; actives 0.03% (n = 200,000); inhibition, % at 20 µM;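 active means over 50% inhibition of tissue-nonspecific alkaline phosphatase at 20 µM in the single-dose screen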;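 further: plate controls were DMSO wells for no effect and EDTA-quenched wells as full inhibition for full effect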
Target sequence (P05186 whole entry, looked up): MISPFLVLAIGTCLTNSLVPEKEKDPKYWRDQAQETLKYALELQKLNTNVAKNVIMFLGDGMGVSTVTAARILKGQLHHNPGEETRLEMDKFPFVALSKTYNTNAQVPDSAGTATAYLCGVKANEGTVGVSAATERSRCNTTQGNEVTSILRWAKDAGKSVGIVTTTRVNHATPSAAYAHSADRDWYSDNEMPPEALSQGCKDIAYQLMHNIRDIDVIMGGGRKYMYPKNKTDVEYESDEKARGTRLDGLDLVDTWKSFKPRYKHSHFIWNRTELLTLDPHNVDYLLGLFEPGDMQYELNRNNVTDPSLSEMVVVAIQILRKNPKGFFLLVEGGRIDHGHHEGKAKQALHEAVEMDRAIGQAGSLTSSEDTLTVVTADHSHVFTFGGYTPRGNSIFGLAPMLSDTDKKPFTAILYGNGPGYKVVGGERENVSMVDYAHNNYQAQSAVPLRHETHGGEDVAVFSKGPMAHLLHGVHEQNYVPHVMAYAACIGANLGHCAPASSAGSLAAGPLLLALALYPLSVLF
Lmaj promast: Leishmania major promastigote growth inhibition, primary screen; Leishmania major promastigotes, resazurin fluorescence viability; actives 9% (n = 200,000); inhibition, % at 10 µM; in the data active means inhibition above about 50%;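 further: promastigotes grown with compound for 44 hours at 28 °C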
HCT116 bCat-KO: primary screen for growth suppressors in beta-catenin knockout HCT116 cells (colon tumor, human). HCT116 beta-catenin knockout viability, CellTiter-Glo, 60 h; active compounds read low. viability, % at 10 µM. actives 1.5% (n = 140,000). AID 818, 2007;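 active means viability at or under a set limit, the compound median less 4 SD, cut at about 6% in these data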;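 further: 0% = Hyamine 1622 control at 20 µM and 100% = untreated cell control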
TNAP act hiacc: TNAP activators at high phosphate acceptor level, primary screen, biochemical, luminescence, uHTS. Alkaline phosphatase, tissue-nonspecific isozyme (Homo sapiens), P05186. purified TNAP, CDP-star luminescence, 1 M DEA, 30 min; active compounds read high; 0 = EDTA background, 1 = DMSO-only activity. activation factor at 20 µM. 200,000 tested, under 10 active;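 active means activation factor at least 2 at 20 µM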
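system = human TNAP | amount = enzyme diluted 1/800 final | reagent = 100 µM CDP-star substrate | signal = luminescent substrate turnover signal | dosing = one dose, 20 µM | benchmarks = EDTA negative control, DMSO positive control | measure = activation factor | timing = 30 min reaction, room temperature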
HCT116 PTEN-null: growth suppression of PTEN-null HCT116, primary screen, cell-based, CellTiter-Glo | HCT116 PTEN-null viability, 60 h; active compounds read low | viability, % at 10 µM | actives 1.2% (n = 140,000);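 active means viability at or below a set limit, 4 SD under the median of all tested compounds, cut at about 3.7% in these data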;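 further: PTEN knockout HCT116 line with beta catenin targeted HCT116 as companion control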
TNAP inh noacc: human TNAP enzyme inhibitors, primary screen, biochemical, luminescent, no phosphate acceptor, uHTS | actives 0.26% (n = 200,000) | purified TNAP, CDP-star luminescence, 30 min | Alkaline phosphatase, tissue-nonspecific isozyme (Homo sapiens), P05186 | AID 1012, 2008 | inhibition, % at 20 µM;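 active means tissue-nonspecific alkaline phosphatase inhibition above about 50% at 20 µM in the single-dose screen, limit read from the data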;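 further: 0% = DMSO negative control and 100% = EDTA positive control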
Lmaj promast 1uM: Leishmania major promastigote growth inhibition, confirmation, 1 µM repeat of primary hits. shares compounds with Lmaj promast. L. major promastigote growth, resazurin fluorescence, 48 h. inhibition, % at 1 µM. actives 13% (n = 1,100). AID 1258, 2008;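 active means inhibition above about 50% in both repeat tests, limit read from the data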
Active calls of the source: *.

Cc1cc2c(c(/C=C/C(=O)c3ccccc3)c1)OC1(C=C2)Oc2ccccc2C(=O)N1C (stereo not given) was read as TNAP inh hi DEA -3.2, Lmaj promast 97.7*, TNAP act hiacc 1, TNAP inh noacc -15.8 and Lmaj promast 1uM 25.3.
CC(=O)Nc1cccc(Oc2cc(C#N)c(C#N)cc2N2CCCCCC2)c1 was read as TNAP inh hi DEA 1.1, Lmaj promast 61.5*, HCT116 bCat-KO 68.7, TNAP act hiacc 1, HCT116 PTEN-null 75.9, TNAP inh noacc -3.8 and Lmaj promast 1uM 0.3.
`O=C(O)c1ccc(NC(=S)NC(=O)c2cccc(COc3ccccc3)c2)cc1` gave TNAP inh hi DEA -5.3, Lmaj promast -8.0, TNAP act hiacc 1.1 and TNAP inh noacc 9.4.
`CC1=C(C(=O)Nc2cc(-c3cccc(F)c3)[nH]n2)C2(CCCCC2)OC1=O` gave TNAP inh hi DEA 2.9, Lmaj promast 100.1*, HCT116 bCat-KO 58.3, TNAP act hiacc 1, HCT116 PTEN-null 73.6, TNAP inh noacc -5.4 and Lmaj promast 1uM 88.8*.
`Cc1ccc(NC(=O)N2CCc3ccccc32)cc1` gave TNAP inh hi DEA 1.3, Lmaj promast 0.8, HCT116 bCat-KO 66.9, TNAP act hiacc 1, HCT116 PTEN-null 64.0 and TNAP inh noacc -7.2.
CC1=NN(C(=O)c2cc(C)nn2C)C(O)(C(F)(F)F)C1 (stereo not given) was read as TNAP inh hi DEA -5.2, Lmaj promast -5.0, HCT116 bCat-KO 94.9, TNAP act hiacc 1.1, HCT116 PTEN-null 100.7 and TNAP inh noacc -10.7.
`Cc1cc(C)n(Cc2ccc(Cl)cc2Cl)c(=O)c1S(=O)(=O)c1ccccc1` gave TNAP inh hi DEA 0.5, Lmaj promast -1.3, HCT116 bCat-KO 66.4, TNAP act hiacc 1, HCT116 PTEN-null 74.9 and TNAP inh noacc -17.9.
Clc1ccc(CNC2CCCC2)cc1 was read as TNAP inh hi DEA -7.1, Lmaj promast 37.0, HCT116 bCat-KO 97.4, TNAP act hiacc 1.1, HCT116 PTEN-null 99.4 and TNAP inh noacc -5.2.
COc1ccc(CCc2nnc(CCC(=O)N(C)Cc3ccnc4ccccc34)o2)cc1 was read as TNAP inh hi DEA 2.6, Lmaj promast -1.4, TNAP act hiacc 1 and TNAP inh noacc -3.8.
COC(=O)c1ccc(CNC(=O)COC(=O)C2CC3C=CC2C3)cc1 (stereo not given) was read as TNAP inh hi DEA -2.1, Lmaj promast -5.0, TNAP act hiacc 1 and TNAP inh noacc -7.3.
`CNc1ccc(Br)cc(C(=O)/C=C/c2ccc(OC)cc2OC)c1=O` gave TNAP inh hi DEA 3.6, Lmaj promast 5.6, HCT116 bCat-KO 56.7, TNAP act hiacc 1, HCT116 PTEN-null 61.9 and TNAP inh noacc 13.7.
Screening COC(=O)N/N=C/c1ccc(OS(=O)(=O)c2ccc(C)cc2)c(OC)c1 returned TNAP inh hi DEA -1.8, Lmaj promast 19.6, TNAP act hiacc 1 and TNAP inh noacc -18.7.
Screening CCC(=O)OCC(=O)Nc1cc([N+](=O)[O-])ccc1OC returned TNAP inh hi DEA -3.4, Lmaj promast -2.2, TNAP act hiacc 1 and TNAP inh noacc -8.2.
For CCOCCCNS(=O)(=O)c1ccc(NC(=O)C2CC(=O)N(c3ccc(C)cc3)C2)cc1 (stereo not given) the results were TNAP inh hi DEA -6.0, Lmaj promast -2.9, TNAP act hiacc 1.1 and TNAP inh noacc -10.4.
N#CC(c1cccc(Cl)c1)c1ccc2c(C(F)(F)F)cc(C(F)(F)F)nc2n1 (stereo not given) was read as TNAP inh hi DEA 16.0, Lmaj promast 99.8*, HCT116 bCat-KO 0.8*, TNAP act hiacc 0.8, HCT116 PTEN-null 1.0*, TNAP inh noacc 14.4 and Lmaj promast 1uM 59.5*.
Screening CCN1C(=O)N(c2cccc3ccccc23)C(C)=CC1(C)C returned TNAP inh hi DEA 0.0, Lmaj promast 50.7*, HCT116 bCat-KO 70.5, TNAP act hiacc 1, HCT116 PTEN-null 56.8, TNAP inh noacc -8.7 and Lmaj promast 1uM 5.8.
For CCCCCCCCCCCCCCCC[n+]1ccc(/C=N/O)cc1 the results were TNAP inh hi DEA 6.3, Lmaj promast 100.4*, HCT116 bCat-KO 0.9*, TNAP act hiacc 0.9, HCT116 PTEN-null 1.0*, TNAP inh noacc 19.1 and Lmaj promast 1uM 101.0*.
Screening CC(=O)Nc1ccc(-c2csc(NC(=O)C3CCN(S(=O)(=O)c4cccs4)CC3)n2)cc1 returned TNAP inh hi DEA -2.0, Lmaj promast 70.1*, HCT116 bCat-KO 51.5, TNAP act hiacc 1, HCT116 PTEN-null 44.5, TNAP inh noacc -6.9 and Lmaj promast 1uM -1.1.
`CN(C)CCCC(C)(O)C(Cc1ccccc1)c1ccccc1` (stereo not given) gave TNAP inh hi DEA -0.5, Lmaj promast 85.8*, HCT116 bCat-KO 97.2, TNAP act hiacc 1, HCT116 PTEN-null 98.7, TNAP inh noacc 6.8 and Lmaj promast 1uM -11.9.
O=P(CCCCCCCCCP(=O)(c1ccccc1)c1ccccc1)(c1ccccc1)c1ccccc1 was read as TNAP inh hi DEA -19.0, Lmaj promast 93.1*, HCT116 bCat-KO 6.1, TNAP act hiacc 1.2, HCT116 PTEN-null 7.7, TNAP inh noacc -70.1 and Lmaj promast 1uM -5.1.
`CCN(CC)CC(=O)Nc1ccc2c(c1)N(C(=O)CN(CC)CC)c1ccccc1CC2` gave TNAP inh hi DEA -1.9, Lmaj promast 99.3*, HCT116 bCat-KO 89.9, TNAP act hiacc 1, HCT116 PTEN-null 91.8, TNAP inh noacc -5.8 and Lmaj promast 1uM 8.1.
For Cc1ccc(-n2cccc2C(=S)N=P(N(C)C)(N(C)C)N(C)C)cc1 the results were TNAP inh hi DEA -8.4, Lmaj promast 56.7*, HCT116 bCat-KO 37.1, TNAP act hiacc 1.1, HCT116 PTEN-null 40.1, TNAP inh noacc 3.9 and Lmaj promast 1uM -5.9.
For OC(COCC1COc2ccccc2O1)CN1CCN(c2ccccc2F)CC1 (stereo not given) the results were TNAP inh hi DEA -1.4, Lmaj promast 65.3*, HCT116 bCat-KO 83.3, TNAP act hiacc 1, HCT116 PTEN-null 80.7, TNAP inh noacc -10.3 and Lmaj promast 1uM -9.8.
Cc1cc2nc(SCCOC(=O)Nc3ccccc3)nc(C)c2cc1C was read as TNAP inh hi DEA 0.5, Lmaj promast 65.6*, HCT116 bCat-KO 81.9, TNAP act hiacc 1, HCT116 PTEN-null 93.9, TNAP inh noacc -0.9 and Lmaj promast 1uM -14.4.
